From ChEMBL document CHEMBL1131438, “Inactivation of O6-alkylguanine-DNA alkyltransferase. 1. Novel O6-(hetarylmethyl)guanines having basic rings in the side chain” (J Med Chem, 1998)

Assays:
[1] = In vitro half-life at 37 degree Centigrade in phosphate-buffered saline(PBS; pH =7-7.2); type: ADME
[2] = target: T1, Methylated-DNA--protein-cysteine methyltransferase (Homo sapiens, UniProt P16455); experiment: O6-Alkylguanine-DNA Alkyltransferase-Inactivating Activity (Concentration of inactivator required to produce 50% reduction in alkyltransferase activity)
T1 sequence (P16455 whole entry): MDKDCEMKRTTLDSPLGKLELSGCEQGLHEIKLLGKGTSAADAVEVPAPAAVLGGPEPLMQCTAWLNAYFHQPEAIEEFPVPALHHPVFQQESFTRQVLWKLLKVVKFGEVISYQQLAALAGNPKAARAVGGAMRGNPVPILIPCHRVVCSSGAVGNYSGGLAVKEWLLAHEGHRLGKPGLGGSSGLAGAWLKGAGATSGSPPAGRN
How it was run: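 Pure recombinant human ATase (50–60 fmol, titrated so ATase is limiting) preincubated 1 h at 37 °C with varying inactivator in 200 µL buffer (50 mM Tris-HCl pH 8.3, 3 mM DTT, 1 mM EDTA, 1 mg/mL BSA) plus 10 µg calf thymus DNA. Then 3H-methylated DNA substrate (4 µg DNA, 100 fmol O6-methylguanine) added, 1 h at 37 °C. After acid hydrolysis, 3H-methylated protein counted by scintillation. Duplicates, experiments repeated several times.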

[3] = target: T1, Methylated-DNA--protein-cysteine methyltransferase; experiment: O6-Alkylguanine-DNA Alkyltransferase-Inactivating Activity in Raji cells (Concentration of inactivator required to produce 50% reduction in alkyltransferase activity); type: cell-based
How it was run: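 Raji cells in RPMI + 10% horse serum, 10^6/mL, exposed to inactivator or DMSO vehicle for 2 h at 37 °C. Cells washed, sonicated in Tris-DTT-EDTA buffer pH 8.3 with leupeptin, PMSF added, debris spun out. Supernatant ATase measured by transfer of 3H-methyl from O6-methylguanine DNA substrate to protein; activity expressed as % of untreated controls.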

half-life [1] | IC50 [2] | IC50 [3] | Structure (SMILES)
> 48 h | 130 nM | 200 nM | NC1=Nc2nc[nH]c2C(OCc2ccncc2)N1 (stereo not given)
0.38 h | 80 nM | 120 nM | NC1=Nc2nc[nH]c2C(OCc2ccco2)N1 (stereo not given)
1.95 h | 5 nM | 10 nM | NC1=Nc2nc[nH]c2C(OCc2ccc(Br)s2)N1 (stereo not given)
> 48 h |  | 6000 nM | NC1=Nc2nc[nH]c2C(OCc2ccccn2)N1 (stereo not given)
0.19 h | 8500 nM | 21000 nM | Cn1cncc1COC1N=C(N)Nc2[nH]cnc21 (stereo not given)
> 48 h | 70 nM | 70 nM | NC1=Nc2nc[nH]c2C(OCc2cnsc2)N1 (stereo not given)
> 48 h | 350 nM | 220 nM | NC1=Nc2nc[nH]c2C(OCc2cnco2)N1 (stereo not given)
> 48 h | 230 nM | 90 nM | NC1=Nc2nc[nH]c2C(OCc2cnc3c(c2)OCO3)N1 (stereo not given)
> 48 h | 40 nM | 50 nM | NC1=NC(OCc2ccnc(Cl)c2)c2[nH]cnc2N1 (stereo not given)
> 48 h | 250 nM | 200 nM | NC1=NC(OCc2cncc(Br)c2)c2[nH]cnc2N1 (stereo not given)
0.67 h | 18 nM | 30 nM | NC1=NC(OCc2cccs2)c2[nH]cnc2N1 (stereo not given)
> 48 h | 1400 nM | 5400 nM | NC1=NC(OCc2ccc[n+]([O-])c2)c2[nH]cnc2N1 (stereo not given)
> 48 h | 200 nM | 120 nM | NC1=Nc2nc[nH]c2C(OCc2ccc(Cl)nc2)N1 (stereo not given)
> 48 h | 430 nM | 220 nM | NC1=Nc2nc[nH]c2C(OCc2cccnc2)N1 (stereo not given)
> 48 h | 33 nM | 60 nM | NC1=NC(OCc2cncs2)c2[nH]cnc2N1 (stereo not given)

Structure (SMILES) | half-life [1] | IC50 [2] | IC50 [3]
Nc1nc(OCc2ccccc2)c2[nH]cnc2n1 [6-O-BENZYLGUANINE] | > 48 h |  | 
